Data: BindingDB's records for doi:10.1021/acs.jmedchem.5b01723 (Uppsala University, 2016)

Tests used:
[1] = molecular target: T1, Carbonic anhydrase 12 (Homo sapiens, UniProt O43570); assay: Binding affinity to human recombinant CA12 catalytic domain assessed as dissociation rate constant after 30 secs by surface plasmon resonance assay
[2] = molecular target: T2, Carbonic anhydrase 7 (Homo sapiens, UniProt P43166); assay: Binding affinity to human recombinant CA7 assessed as dissociation rate constant after 30 secs by surface plasmon resonance assay
[3] = molecular target: T1, Carbonic anhydrase 12; assay: Binding affinity to human recombinant CA12 catalytic domain assessed as association rate constant after 30 secs by surface plasmon resonance assay; settings: read-out: kon (M-1-s-1)
[4] = molecular target: T2, Carbonic anhydrase 7; assay: Binding affinity to human recombinant CA7 assessed as association rate constant after 30 secs by surface plasmon resonance assay; settings: read-out: kon (M-1-s-1)
[5] = molecular target: T3, Carbonic anhydrase 2 (Homo sapiens, UniProt P00918); assay: Binding affinity to human recombinant CA2 expressed in Escherichia coli assessed as dissociation rate constant after 30 secs by surface plasmon resonance assay
[6] = molecular target: T4, Carbonic anhydrase 13 (Homo sapiens, UniProt Q8N1Q1); assay: Binding affinity to human recombinant CA13 assessed as association rate constant after 30 secs by surface plasmon resonance assay; settings: read-out: kon (M-1-s-1)
[7] = molecular target: T4, Carbonic anhydrase 13; assay: Binding affinity to human recombinant CA13 assessed as dissociation rate constant after 30 secs by surface plasmon resonance assay
[8] = molecular target: T3, Carbonic anhydrase 2; assay: Binding affinity to human recombinant CA2 expressed in Escherichia coli assessed as association rate constant after 30 secs by surface plasmon resonance assay; settings: read-out: kon (M-1-s-1)
[9] = molecular target: T5, Carbonic anhydrase 1 (Homo sapiens, UniProt P00915); assay: Binding affinity to human recombinant CA1 expressed in Escherichia coli assessed as association rate constant after 30 secs by surface plasmon resonance assay
In short: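 Full-length enzyme amine-coupled to a carboxymethyl-dextran chip (75 µg/mL in 10 mM sodium acetate pH 5, about 6000 RU). SPR at 25 °C in PBST pH 7.4 with 2% DMSO. Ligands injected as 2-fold series, 15.6–2000 nM, at 30 or 90 µL/min. Association 30 s, dissociation 180 s. Regeneration with 200 µM sulphanilamide. ka from non-linear fit to a one-step binding model with mass transport.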

[10] = molecular target: T5, Carbonic anhydrase 1; assay: Binding affinity to human recombinant CA1 expressed in Escherichia coli assessed as dissociation rate constant after 30 secs by surface plasmon resonance assay
In short: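 CA I immobilized by amine coupling (75 µg mL−1 in 10 mM sodium acetate, pH 5) to about 6000 RU. SPR run at 25 °C in PBST with 2 % DMSO, pH 7.4. Ligand given as 2-fold series, 15.6–2000 nM, at 30 or 90 µL min−1. Association 30 s, dissociation 180 s; sulphanilamide 200 µM regeneration where needed. kd from non-linear fit to one-step binding with mass transport.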

T5 sequence (P00915 whole entry): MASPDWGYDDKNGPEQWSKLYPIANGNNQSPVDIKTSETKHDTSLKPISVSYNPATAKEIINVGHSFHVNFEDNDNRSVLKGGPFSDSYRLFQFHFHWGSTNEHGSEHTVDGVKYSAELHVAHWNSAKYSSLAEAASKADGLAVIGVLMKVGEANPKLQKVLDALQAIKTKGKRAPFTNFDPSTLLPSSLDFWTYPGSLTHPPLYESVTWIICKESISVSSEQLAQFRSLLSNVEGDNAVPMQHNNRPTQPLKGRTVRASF
T4 sequence (Q8N1Q1 whole entry): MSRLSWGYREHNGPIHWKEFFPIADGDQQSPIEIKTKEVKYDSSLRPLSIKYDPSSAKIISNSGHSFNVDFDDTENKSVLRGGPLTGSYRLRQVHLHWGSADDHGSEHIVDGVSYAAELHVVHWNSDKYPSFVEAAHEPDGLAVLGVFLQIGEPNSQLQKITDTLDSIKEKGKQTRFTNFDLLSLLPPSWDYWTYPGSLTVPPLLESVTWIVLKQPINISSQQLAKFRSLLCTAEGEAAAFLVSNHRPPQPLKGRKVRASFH
T2 sequence (P43166 whole entry, the tested form may be a part): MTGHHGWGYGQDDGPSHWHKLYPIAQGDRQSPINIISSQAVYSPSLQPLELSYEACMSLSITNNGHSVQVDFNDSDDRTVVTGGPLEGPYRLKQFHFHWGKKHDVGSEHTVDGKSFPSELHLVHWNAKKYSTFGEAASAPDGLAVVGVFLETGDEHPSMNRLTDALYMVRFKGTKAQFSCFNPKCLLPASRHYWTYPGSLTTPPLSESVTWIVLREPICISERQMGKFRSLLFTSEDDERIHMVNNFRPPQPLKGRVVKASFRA
T1 sequence (O43570 whole entry, the tested form may be a part): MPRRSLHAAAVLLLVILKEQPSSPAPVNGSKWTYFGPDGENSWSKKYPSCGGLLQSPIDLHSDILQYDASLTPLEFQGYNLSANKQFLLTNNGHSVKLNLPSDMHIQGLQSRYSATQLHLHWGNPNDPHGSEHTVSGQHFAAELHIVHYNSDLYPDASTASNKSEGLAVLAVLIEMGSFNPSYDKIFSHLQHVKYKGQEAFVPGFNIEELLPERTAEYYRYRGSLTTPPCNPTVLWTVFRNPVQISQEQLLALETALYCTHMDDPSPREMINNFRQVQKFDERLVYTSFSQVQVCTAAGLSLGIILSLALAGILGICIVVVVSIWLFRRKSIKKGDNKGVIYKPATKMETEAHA

| koff [1] [s⁻¹] | koff [2] [s⁻¹] | kon [3] [M⁻¹ s⁻¹] | kon [4] [M⁻¹ s⁻¹] | koff [5] [s⁻¹] | kon [6] [M⁻¹ s⁻¹] | koff [7] [s⁻¹] | kon [8] [M⁻¹ s⁻¹] | kon [9] [M⁻¹ s⁻¹] | koff [10] [s⁻¹] | SMILES |
| --- | --- | --- | --- | --- | --- | --- | --- | --- | --- | --- |
| 0.05 | 0.01 | 130000 | 20000 |  |  |  |  |  |  | CCCSc1c(F)c(F)c(S(N)(=O)=O)c(NC2CCCCCCC2)c1F [carbonic anhydrase (CA) inhibitors, benzenesulphonamide ligand, 12] |
|  | 0.002 |  | 49000 | 0.0087 | 510000 | 0.0079 | 86000 |  |  | CCCS(=O)(=O)c1c(F)c(F)c(S(N)(=O)=O)c(F)c1NC1CCCCCCC1 [carbonic anhydrase (CA) inhibitors, benzenesulphonamide ligand, 13] |
| 0.14 | 0.013 | 1.5e+06 | 290000 | 0.0082 |  |  | 1.3e+06 | 390000 | 0.01 | CNc1c(F)c(S(N)(=O)=O)c(F)c(F)c1S(=O)(=O)CCc1ccccc1 [carbonic anhydrase (CA) inhibitors, benzenesulphonamide ligand, 14] |
| 0.011 |  | 180000 |  |  |  |  |  |  |  | CC(C)(C)Nc1c(F)c(S(N)(=O)=O)c(F)c(F)c1S(=O)(=O)CCc1ccccc1 [carbonic anhydrase (CA) inhibitors, benzenesulphonamide ligand, 15] |
|  | 0.14 |  | 30000 | 0.026 | 100000 | 0.022 | 390000 | 110000 | 0.0066 | COc1ccc(CNc2c(F)c(F)c(F)c(F)c2S(N)(=O)=O)cc1 [carbonic anhydrase (CA) inhibitors, benzenesulphonamide ligand, 15] |
| 0.041 | 0.071 | 880000 | 2.6e+06 | 0.0093 | 920000 | 0.011 | 1.4e+06 |  |  | NS(=O)(=O)c1c(F)c(F)c(N2CCCCC2)c(F)c1F [carbonic anhydrase (CA) inhibitors, benzenesulphonamide ligand, 16] |
